From PubChem BioAssay
The list is not random: actives were taken first. Their share in the collection is about 29%.
CYP2C9 activ = human CYP2C9 activators, primary screen, biochemical, luminescence. recombinant CYP2C9, luciferin-H conversion; hits give high values; factor 1 = untreated enzyme, 0 = blocked. Cytochrome P450 2C9 (Homo sapiens), P11712. 1.4% of 96,000 active. activation factor at 5 µM. AID 1024, 2008;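 active = activation factor of 2 or more for CYP2C9 at a 5 µM dose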;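 also: 0 = sulfaphenazole-blocked wells and 1 = vehicle-only wells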
E coli WT exp = growth inhibitors of wild-type E. coli, primary screen, strain BW25113, expanded library, OD600; AID 710, 2007; OD600 absorbance; growth inhibition, % at 100 µM; 0.15% of 98,000 active;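 active = growth inhibition above about 50% at one test dose, limit read from the data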;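 also: growth measured after 20 h incubation at 37 °C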
CYP2C9 inh = blockers of cytochrome P450 2C9 activity – biochemical, luminescence, ADME assay, primary screen. P11712. CYP2C9 Supersomes, luciferin-H conversion. inhibition, % at 5 µM. 20% of 96,000 active. AID 777, 2007;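 active = blocking of liver enzyme CYP2C9 beyond about 50% at 5 µM, limit read from the data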
CYP2C19 inh = blockers of cytochrome P450 2C19 activity – biochemical, luminescence, ADME assay, primary screen; CYP2C19 Supersomes, luciferin-H EGE luminescence, 30 min; inhibition, % at 5 µM; P33261; AID 778, 2007; 21% of 96,000 active;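 active = CYP2C19 inhibition above a set limit at 5 µM in the primary screen, cut at about 50% in these data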;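 also: plate controls were negative control wells for no effect and 2.5 mM tranylcypromine positive control for full effect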
Target sequence (P33261 whole entry, looked up): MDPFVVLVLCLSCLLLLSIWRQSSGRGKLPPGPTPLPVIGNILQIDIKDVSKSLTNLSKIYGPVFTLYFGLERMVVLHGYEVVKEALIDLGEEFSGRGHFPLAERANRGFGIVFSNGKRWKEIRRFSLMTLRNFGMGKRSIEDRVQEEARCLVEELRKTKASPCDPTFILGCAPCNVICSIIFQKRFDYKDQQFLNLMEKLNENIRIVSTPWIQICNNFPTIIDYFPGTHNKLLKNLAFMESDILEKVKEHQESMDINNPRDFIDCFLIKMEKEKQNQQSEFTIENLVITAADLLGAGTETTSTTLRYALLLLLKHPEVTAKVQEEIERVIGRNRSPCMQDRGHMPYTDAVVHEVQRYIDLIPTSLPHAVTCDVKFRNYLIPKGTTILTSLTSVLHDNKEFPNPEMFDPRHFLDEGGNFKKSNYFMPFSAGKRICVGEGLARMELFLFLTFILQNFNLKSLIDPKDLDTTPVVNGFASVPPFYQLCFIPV
CYP2C19 act = human CYP2C19 activators, primary screen, biochemical, luminescence. 96,000 tested, under 10 active. recombinant CYP2C19, luciferin-H EGE luminescence; hits give high values; 0 = fully inhibited enzyme, 1 = untreated enzyme. activation factor at 5 µM. Cytochrome P450 2C19 (Homo sapiens), P33261;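 active = activation factor of at least 2 at 5 µM in the primary screen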;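 also: 0 = wells with 2.5 mM tranylcypromine and 1 = vehicle-only wells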
tolC growth inh = growth inhibitors of E. coli tolC mutant, primary screen, strain BW25113 ΔtolC::kan, 384-well; OD615; 2.2% of 65,000 active; growth inhibition, % at 10 µM (by protocol);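 active = growth inhibition at or above a cutoff equal to the mean over every tested compound plus 3 SD, cut at about 60% in these data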;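 also: growth measured after 20 h incubation at 37 °C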
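Test system: tolC-deleted E. coli BW25113; medium: LB with kanamycin 50 µg/mL; compound: single-point testing at 10 µM; incubation: 20 h compound exposure of bacteria at 37 °C; signal: OD at 615 nm; evaluation: growth inhibition in percent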
* = called active by the depositor; . = not tested or not shown.

SMILES	CYP2C9 activ	E coli WT exp	CYP2C9 inh	CYP2C19 inh	CYP2C19 act	tolC growth inh
O=C(NCc1ccccc1)c1ccc(-c2ccc(F)cc2)o1	0.4	3	56*	55*	0.5	.
CC(=O)c1cc(C#N)c(SCc2ccccc2)nc1C	1	1	-3	24	0.8	.
CN(C)c1ccc(-c2nnn(Cc3ccccc3Br)n2)cc1	1.4	-8	-36	96*	0	31
Cc1cccc(C)c1NC(=O)CSc1nnc(-c2ccco2)n1N	0.9	5	10	57*	0.4	-24
Cc1ccc2oc(-c3ccccc3)nc2c1	1.2	2	-19	10	0.9	.
CCOC(=O)c1nnn(-c2nonc2N)c1CS(=O)(=O)c1ccccc1	0.6	3	37	63*	0.4	.
CCOC(=O)C1CCN(C(=O)Cn2cc3c(n2)CCC(C)C3)CC1 (stereo not drawn)	1	-3	0	39	0.6	-14
Cc1ccc(S(=O)(=O)Nc2ccc3nc(C)sc3c2)cc1	0.2	3	79*	23	0.8	.
O=C(Oc1ccc(Cl)c2cccnc12)N1CCCCC1	0.7	2	28	55*	0.5	-10
Cc1ccc(-n2c(CSc3nc(C)cc(C)n3)nnc2SCC(=O)NCc2ccco2)cc1	0.6	7	41	-1	1	6
COc1ccc(S(=O)(=O)N2Cc3ccccc3CC2C(=O)N2CCOCC2)cc1OC (stereo not drawn)	1	10	3	-6	1.1	-14
Cc1c(NC(=O)/C=C/c2cn(-c3ccccc3)nc2-c2ccccc2)c(=O)n(-c2ccccc2)n1C	0.6	-20	37	13	0.9	.
CCCn1c(O)c(CN2CCCCC2)c(C)c(C#N)c1=O	0.4	1	63*	-8	1.1	-9
CC(C(=O)NC1CCCC1)N(Cc1ccc2c(c1)OCO2)C(=O)c1snc(C(N)=O)c1N (stereo not drawn)	0.2	-3	82*	99*	0	2
CCN(CC)CC(=O)N(CC(=O)Nc1c(C)cc(C)cc1C)C1CCCCC1	0.9	-5	8	5	0.9	-32
O=S(=O)(NCCSc1ccccc1)c1cccs1	0.5	9	46	80*	0.2	18
Cc1ccc(NC(=S)NCCO)c(C)c1	1	6	-2	5	1	.
Cc1cc(C)c2c(c1)OC(O)(C(F)F)CC2=O (stereo not drawn)	1.4	2	-43	88*	0.1	-6
COCCN(CCOC)Cc1c(C)[nH]c2ccccc2c1=O	0.7	3	35	65*	0.4	-2
COCCCNC(=O)c1c(N)n(/N=C/c2cccnc2)c2nc3ccccc3nc12	1	-9	-3	22	0.8	4
Cn1c(NC(=O)C2c3ccccc3Oc3ccccc32)cc(=O)n(C)c1=O	0.9	0	15	23	0.8	-5
O=C(c1ccc2c(=O)n(C3CCCC3)c(=S)[nH]c2c1)N1CCc2ccccc21	0.9	-5	11	-3	1	.
CCn1nccc1C(=O)Nc1ccc(Cl)cn1	0.8	5	22	59*	0.4	.
CSc1nnc(C2CCCN2)n1C (stereo not drawn)	1.2	-4	-22	-17	1.2	-21
COc1cc(OC)cc(C(=O)N/N=C/c2ccc(OC)c(COc3ccc(F)cc3)c2)c1	0.9	-16	10	33	0.7	.
SMILES	CYP2C9 activ	E coli WT exp	CYP2C9 inh	CYP2C19 inh	CYP2C19 act	tolC growth inh
CCOC(=O)C1=C(CS(=O)(=O)c2ccccc2)NC(=O)NC1c1ccccc1 (stereo not drawn)	1	-8	5	24	0.8	-2
Cn1c(Cl)cnc1C(O)c1ccccc1 (stereo not drawn)	0.9	-1	8	12	0.9	-21
Cc1c(NC(=O)c2cc(-c3cccs3)on2)c(=O)n(-c2ccccc2)n1C	0.9	-5	10	7	0.9	-7
O=C1c2ccccc2S(=O)(=O)N1Cc1cc(=O)n2ccsc2n1	0.9	7	5	6	0.9	-3
CCn1c(NC(=O)c2cccs2)c(-c2cccs2)c(=O)c2ccccc21	0.1	2	93*	10	0.9	17
COc1ccccc1OCCCn1c(=O)oc2ccccc21	0.7	-1	32	100*	0	9
C=CCOC(=O)c1sc(NC(=O)c2ccco2)nc1C	0.2	-8	82*	16	0.8	17
CCOCCn1c(N2CCN(c3ccccc3)CC2)nc2c1c(=O)n(C)c(=O)n2C	0.7	3	31	19	0.8	-2
Cc1ccc(S(=O)(=O)N(CC(=O)O)Cc2ccccc2)cc1	0.6	-1	36	-5	1.1	6
COc1ccc(-c2noc(CCC(=O)NC3CCN(Cc4ccccc4)CC3)n2)cc1	0.2	6	84*	73*	0.3	.
CC1CC(C)CN(S(=O)(=O)c2ccc(C(=O)NCCCn3ccnc3)cc2)C1 (stereo not drawn)	0.1	-6	90*	32	0.7	-5
CCCn1nnnc1SCC(=O)N1CCCc2ccccc21	0.8	1	19	83*	0.2	.
COc1ccc(NC(=O)CSc2nnc(Cc3cccn3C)n2-c2ccc(OC)cc2)cc1	0.4	-10	59*	40	0.6	18
Cc1ccc(-c2nn(-c3ccccc3)cc2CSC(=N)N)cc1	0.9	98*	11	18	0.8	.
Clc1ccccc1CSc1ncccn1	1.3	12	-34	53*	0.5	6
Cc1nc2c(ccc3nc(NC(=O)c4ccc5c(c4)OCCO5)sc32)s1	0.4	-9	63*	15	0.8	2
COC(=O)COc1ccc(S(=O)(=O)Nc2ccc(C(N)=O)cc2)cc1C	0.5	0	55*	20	0.8	.
CN1c2ccccc2C(O)=C(C(=O)Nc2ccccc2)S1(=O)=O	0.2	-9	76*	-7	1.1	.
